ChEMBL document CHEMBL1938251, “Synthesis and evaluation of potent and selective human V1a receptor antagonists as potential ligands for PET or SPECT imaging” (Bioorg Med Chem, 2012)

Legend:
Vasopressin V1b receptor = molecular target: T1, Vasopressin V1b receptor (Homo sapiens, UniProt P47901); assay: Binding affinity to human V1b receptor
T1 sequence (P47901 whole entry): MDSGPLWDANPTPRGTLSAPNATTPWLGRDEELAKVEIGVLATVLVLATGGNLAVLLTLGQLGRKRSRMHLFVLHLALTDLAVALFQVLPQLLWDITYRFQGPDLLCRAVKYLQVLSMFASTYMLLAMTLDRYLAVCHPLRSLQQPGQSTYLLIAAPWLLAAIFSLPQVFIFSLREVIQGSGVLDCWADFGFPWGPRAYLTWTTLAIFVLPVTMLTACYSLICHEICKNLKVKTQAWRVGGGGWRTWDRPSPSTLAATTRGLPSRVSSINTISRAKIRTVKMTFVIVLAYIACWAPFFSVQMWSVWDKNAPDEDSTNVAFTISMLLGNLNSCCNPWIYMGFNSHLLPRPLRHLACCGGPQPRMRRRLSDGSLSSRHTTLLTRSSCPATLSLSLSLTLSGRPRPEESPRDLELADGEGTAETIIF

Vasopressin V2 receptor = Vasopressin V2 receptor (Homo sapiens, UniProt P30518); assay: Binding affinity to human vasopressin V2 receptor
Chain of Vasopressin V2 receptor (P30518 whole entry): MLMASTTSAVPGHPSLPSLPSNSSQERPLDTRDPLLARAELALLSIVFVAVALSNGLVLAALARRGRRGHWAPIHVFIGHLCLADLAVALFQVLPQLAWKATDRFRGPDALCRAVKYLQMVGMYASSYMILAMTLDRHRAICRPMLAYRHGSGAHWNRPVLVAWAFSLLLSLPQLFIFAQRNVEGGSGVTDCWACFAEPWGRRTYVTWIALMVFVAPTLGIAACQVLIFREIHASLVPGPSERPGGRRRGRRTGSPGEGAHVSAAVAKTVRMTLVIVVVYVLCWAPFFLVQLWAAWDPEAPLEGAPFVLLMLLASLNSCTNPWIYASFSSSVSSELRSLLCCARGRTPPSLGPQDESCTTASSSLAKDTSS

[1] = Permeability of the compound at 5 mg/ml after 18 hrs by PAMPA-BBB assay; format: ADME; settings: in the assay text read “25 ug/ml” for “5 mg/ml”
Method in brief: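 PAMPA-BBB: DMSO stocks (5 mg/mL) diluted 200-fold into universal buffer pH 7.4, giving 25 μg/mL in the donor wells. The filter membrane was coated with porcine brain lipid in dodecane (20 mg/mL), with buffer pH 7.4 as acceptor. Plates stood undisturbed at room temperature for 18 h. Verapamil and theophylline served as high- and low-permeability standards. Pe was calculated by the Faller equation.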

Vasopressin V1a receptor = Vasopressin V1a receptor (Homo sapiens, UniProt P37288); assay: Displacement of [3H]arginine-vasopressin from human Vasopressin V1a receptor after 30 mins by liquid scintillation counter
Chain of Vasopressin V1a receptor (P37288 whole entry): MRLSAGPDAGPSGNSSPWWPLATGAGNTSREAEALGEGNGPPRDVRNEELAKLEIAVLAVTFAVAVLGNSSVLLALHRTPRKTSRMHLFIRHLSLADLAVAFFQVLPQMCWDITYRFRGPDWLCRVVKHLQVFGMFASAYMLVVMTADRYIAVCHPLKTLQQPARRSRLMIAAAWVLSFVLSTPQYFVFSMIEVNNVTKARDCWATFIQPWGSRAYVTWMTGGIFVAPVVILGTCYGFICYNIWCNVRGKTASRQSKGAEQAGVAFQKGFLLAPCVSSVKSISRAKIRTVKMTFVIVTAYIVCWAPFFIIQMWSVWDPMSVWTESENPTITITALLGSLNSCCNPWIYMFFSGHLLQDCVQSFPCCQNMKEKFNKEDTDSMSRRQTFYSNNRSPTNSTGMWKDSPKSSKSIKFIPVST

[2] = Permeability of the compound at 25 ug/ml after 18 hrs by PAMPA-BBB assay

Structure (SMILES)	Ki (Vasopressin V1b receptor) [µM]	Ki (Vasopressin V2 receptor) [µM]	permeability [1] [×10⁻⁶ cm/s]	Ki (Vasopressin V1a receptor) [µM]	permeability [2] [×10⁻⁶ cm/s]
C[C@@H](NC(=O)[C@@H](CC(=O)N1CCC(N2CCCCC2)CC1)N1C(=O)[C@@H](N2C(=O)OC[C@@H]2c2ccccc2)[C@H]1/C=C/c1cccc(I)c1)c1ccccc1	> 1	> 1	2.2	–	–
C[C@@H](NC(=O)[C@@H](CC(=O)N1CCC(N2CCCCC2)CC1)N1C(=O)[C@@H](N2C(=O)OC[C@@H]2c2ccccc2)[C@H]1/C=C/c1cccc(F)c1)c1ccccc1	1.15	> 10	–	0.00061	5.3
Cc1cccc(/C=C/[C@@H]2[C@H](N3C(=O)OC[C@@H]3c3ccccc3)C(=O)N2[C@H](CC(=O)N2CCC(N3CCCCC3)CC2)C(=O)N[C@H](C)c2ccccc2)c1	1.3	> 10	–	0.00063	4.5
